Measured values as given in ChEMBL document CHEMBL1287697, “Receptor agonists of macrophage migration inhibitory factor” (Bioorg Med Chem Lett, 2010).
One block for each compound: values may come before it. Active and inactive are the calls of the source. No cut-off for these calls is given here.

How the values were obtained:
[1] = biological target: T1, MIF/CD74 (Macrophage migration inhibitory factor and HLA-DR antigens-associated invariant chain) (Homo sapiens) (UniProt P14174+P04233); assay: (§1) Inhibition of human biotinylated MIF/CD74 interaction; format: protein assay
[2] = biological target: T2, MIF/CD74 (Macrophage migration inhibitory factor and HLA-DR antigens-associated invariant chain) (Homo sapiens, UniProt P04233+P14174); assay: as §1; format: protein assay
T2 sequence (P14174 whole entry): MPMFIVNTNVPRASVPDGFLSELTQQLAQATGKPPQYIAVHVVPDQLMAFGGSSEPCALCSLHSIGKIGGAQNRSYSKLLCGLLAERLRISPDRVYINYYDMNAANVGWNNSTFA
T2 sequence (P04233 whole entry): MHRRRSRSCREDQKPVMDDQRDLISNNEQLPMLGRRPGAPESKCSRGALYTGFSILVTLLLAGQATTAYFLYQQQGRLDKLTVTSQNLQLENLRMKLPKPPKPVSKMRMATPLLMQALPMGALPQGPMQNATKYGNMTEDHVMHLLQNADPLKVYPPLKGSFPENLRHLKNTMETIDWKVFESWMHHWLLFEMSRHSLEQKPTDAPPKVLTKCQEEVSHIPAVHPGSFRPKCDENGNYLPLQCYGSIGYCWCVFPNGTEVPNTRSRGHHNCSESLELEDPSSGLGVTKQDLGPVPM

[3] = biological target: T3, Macrophage migration inhibitory factor (Homo sapiens) (UniProt P14174); assay: Inhibition of MIF-dependent ERK1/2 phosphorylation in human fibroblast after 30 mins by Western blotting
T3 sequence (whole entry): T2 sequence (P14174 whole entry)
Outline: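 MIF-dependent ERK1/2 phosphorylation was measured in human fibroblasts. Phospho-ERK1/2 and total ERK1/2 were detected by western blot. The phospho/total ratio was determined by densitometry across three separate experiments.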

[4] = biological target: T4, Macrophage migration inhibitory factor (Homo sapiens, UniProt P14174); assay: (§2) Inhibition of human MIF tautomerase activity using 4-hydroxyphenylpyruvate as substrate
T4 sequence (P14174 whole entry): T2 sequence (P14174 whole entry)
Outline: (§3)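 Recombinant human MIF tautomerase activity with 4-hydroxyphenylpyruvate as substrate. Compounds were tested between 1 nM and 1 mM. Where inhibition plateaued below 50%, the maximum percent inhibition was reported.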

[5] = biological target: T5, MIF/CD74 (Macrophage migration inhibitory factor and HLA-DR antigens-associated invariant chain) (Homo sapiens, UniProt P14174+P04233); assay: as §1; format: protein assay
T5 sequence (P14174 whole entry): T2 sequence (P14174 whole entry)
T5 sequence (P04233 whole entry): T2 sequence (P04233 whole entry)

[6] = biological target: T1, MIF/CD74 (Macrophage migration inhibitory factor and HLA-DR antigens-associated invariant chain) (Homo sapiens); assay: Binding affinity to human biotinylated MIF/CD74 at 500 nM; format: protein assay
[7] = biological target: T3, Macrophage migration inhibitory factor (Homo sapiens); assay: Induction of MIF-dependent ERK1/2 phosphorylation in human fibroblast after 30 mins by Western blotting
[8] = biological target: T1, MIF/CD74 (Macrophage migration inhibitory factor and HLA-DR antigens-associated invariant chain) (Homo sapiens); assay: Activation of human biotinylated MIF/CD74; format: protein assay
[9] = biological target: T3, Macrophage migration inhibitory factor (Homo sapiens); assay: Agonist activity at human MIF tautomerase using 4-hydroxyphenylpyruvate as substrate at 100 uM; format: functional
[10] = biological target: T3, Macrophage migration inhibitory factor (Homo sapiens); assay: as §2; outline: as §3
[11] = biological target: T1, MIF/CD74 (Macrophage migration inhibitory factor and HLA-DR antigens-associated invariant chain) (Homo sapiens); assay: Binding affinity to human biotinylated MIF/CD74 at 100 nM; format: protein assay
[12] = biological target: T1, MIF/CD74 (Macrophage migration inhibitory factor and HLA-DR antigens-associated invariant chain) (Homo sapiens); assay: Binding affinity to human biotinylated MIF/CD74 at 150 nM; format: protein assay

SMILES: COc1cccc(Cn2cc(-c3ccc(O)cc3)nn2)c1OC
IC50 [2]: 0.9 µM
inhibition [3]: Active
IC50 ([4]; read-out: IC50): 0.75 µM

SMILES: COc1cccc(Cc2cn(-c3ccc(O)cc3)nn2)c1OC
IC50 [5]: Not Active

SMILES: COc1ccccc1Cn1cc(-c2ccc(O)cc2)nn1
Activity [6]: 40%
Activity [7]: Active
Activity [8]: 31%
Activity [9]: Active

SMILES: Oc1ccc(-c2cn(Cc3ccccc3)nn2)cc1
IC50 [5]: Not Active

SMILES: Oc1ccc(-n2cc(-c3cccc4ccccc34)nn2)cc1
IC50 [5]: Not Active

SMILES: Oc1ccc(-c2cn(Cc3ccccn3)nn2)cc1
Imax [1]: 30%

SMILES: Oc1ccc(-n2cc(Cc3cccc(O)c3)nn2)cc1
IC50 [5]: Not Active
IC50 [4]: Not Active

SMILES: Cc1ccccc1Cn1cc(-c2ccc(O)cc2)nn1
IC50 [5]: Not Active

SMILES: Cc1cccc(Cn2cc(-c3ccc(O)cc3)nn2)c1
IC50 [5]: Not Active

SMILES: Oc1ccc(-c2cn(-c3cncc4ccccc34)nn2)cc1
Imax [1]: 12%

SMILES: O=C(O)c1cccc(Cn2cc(-c3ccc(O)cc3)nn2)c1
IC50 [5]: Not Active

SMILES: COc1ccc(Cn2cc(-c3ccc(O)cc3)nn2)cc1
IC50 [5]: Not Active

Next, values leading:

Imax [1]: 16%
SMILES: Oc1ccc(-c2cn(-c3cccnc3)nn2)cc1

Imax [1]: 36%
SMILES: COc1ccc(Cc2cn(-c3ccc(O)cc3)nn2)cc1

Imax [1]: 23%
SMILES: Oc1ccc(-c2cn(-c3cccc4ccccc34)nn2)cc1

Imax [1]: 22%
SMILES: COc1ccc(Cc2cn(-c3ccc(O)cc3)nn2)cc1OC

Imax [1]: 14%
Imax [10]: 35%
SMILES: COc1ccccc1Cc1cn(-c2ccc(O)cc2)nn1

IC50 [2]: 3.5 µM
SMILES: Oc1ccc(-n2cc(Cc3ccccc3)nn2)cc1

Imax [1]: 30%
SMILES: Cc1cccc(Cc2cn(-c3ccc(O)cc3)nn2)c1

IC50 [2]: 50 µM
SMILES: COc1cccc(Cn2cc(-c3ccc(O)cc3)nn2)c1

Activity [7]: Active
Activity [11]: 100%
Activity [8]: 23%
Activity [9]: Active
SMILES: Oc1ccc(-n2cc(-c3cccnc3)nn2)cc1

Imax [1]: 8%
Imax [10]: 40%
SMILES: COc1cccc(Cc2cn(-c3ccc(O)cc3)nn2)c1

Activity [7]: Active
Activity [12]: 100%
Activity [8]: 39%
Activity [9]: Active
SMILES: Oc1ccc(-n2cc(-c3cncc4ccccc34)nn2)cc1

Imax [1]: 23%
IC50 ([4]; read-out: IC50): 690 µM
SMILES: Oc1ccc(Cc2cn(-c3ccc(O)cc3)nn2)cc1

IC50 [2]: 1.2 µM
IC50 ([4]; read-out: IC50): 2.5 µM
SMILES: COC(=O)c1cccc(Cn2cc(-c3ccc(O)cc3)nn2)c1

Imax [1]: 20%
SMILES: Oc1ccc(-c2cn(Cc3cccnc3)nn2)cc1

Imax [1]: 9%
IC50 ([4]; read-out: IC50): 1000 µM
SMILES: Oc1ccc(-n2cc(Cc3ccccc3O)nn2)cc1
